Assay [1] concerns the target Sodium-dependent serotonin transporter (Rattus norvegicus, UniProt P31652). Briefly: Displacement of [3H]citaloporam from SERT in rat brain. Type of assay: tissue-based. In a few lines:
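Competition binding against [3H]citalopram in rat brain stem or midbrain membranes. Ligand was used as free base, freshly prepared and kept in the dark. Ki from at least three independent experiments, each in triplicate. Values are mean ± SEM.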
On the technique in general: Displacement assays read how much labelled ligand stays bound in the presence of the test substance.

For assay [2], the target named is Sodium-dependent dopamine transporter (Rattus norvegicus, UniProt P23977). The assay can be described thus: Displacement of [3H]WIN-35428 from DAT in rat striatal membrane. Format: cell membranes, Striatum. The procedure, abridged: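 Competition binding against [3H]WIN 35 428 in rat striatal membranes. Ligand was used as free base, freshly prepared and kept in the dark. Ki from at least three independent experiments, each in triplicate. Values are mean ± SEM.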
Sodium-dependent dopamine transporter, sequence (P23977 whole entry): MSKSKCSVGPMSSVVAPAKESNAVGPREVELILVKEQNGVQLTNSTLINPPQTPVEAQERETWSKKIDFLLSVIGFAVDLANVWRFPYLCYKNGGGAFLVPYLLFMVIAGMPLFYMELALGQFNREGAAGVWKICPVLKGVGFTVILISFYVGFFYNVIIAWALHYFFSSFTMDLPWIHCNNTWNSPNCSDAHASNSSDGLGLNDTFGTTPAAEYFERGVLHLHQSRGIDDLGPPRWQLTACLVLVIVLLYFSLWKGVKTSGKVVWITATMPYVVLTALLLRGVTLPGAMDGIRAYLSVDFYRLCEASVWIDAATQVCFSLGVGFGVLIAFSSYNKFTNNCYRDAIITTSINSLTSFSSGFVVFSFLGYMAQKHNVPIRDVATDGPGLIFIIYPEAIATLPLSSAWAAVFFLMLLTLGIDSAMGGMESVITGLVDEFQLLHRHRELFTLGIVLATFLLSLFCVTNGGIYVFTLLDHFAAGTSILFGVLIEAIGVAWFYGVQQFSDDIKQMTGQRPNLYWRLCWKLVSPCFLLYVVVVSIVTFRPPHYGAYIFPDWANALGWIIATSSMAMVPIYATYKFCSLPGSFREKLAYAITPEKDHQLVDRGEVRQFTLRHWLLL

For assay [3], the target named is Sodium-dependent dopamine transporter (Homo sapiens) (UniProt Q01959). Briefly: Photo labeling activity at human DAT expressed in HEK293 cells in the presence of (-)cocaine. Format: cell-based. Conditions: tested as the 125I-labelled form. The procedure, abridged: (§1)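 Cocaine-protection version of the photolabeling. HEK 293 cells expressing hDAT or hSERT were photolabeled with [125I] azido ligand in the presence of 10 µM (-)cocaine. Cells were solubilized and immunoprecipitated with transporter-specific antisera. Read-out was SDS-PAGE and autoradiography.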
Sodium-dependent dopamine transporter (Homo sapiens), sequence (Q01959 whole entry): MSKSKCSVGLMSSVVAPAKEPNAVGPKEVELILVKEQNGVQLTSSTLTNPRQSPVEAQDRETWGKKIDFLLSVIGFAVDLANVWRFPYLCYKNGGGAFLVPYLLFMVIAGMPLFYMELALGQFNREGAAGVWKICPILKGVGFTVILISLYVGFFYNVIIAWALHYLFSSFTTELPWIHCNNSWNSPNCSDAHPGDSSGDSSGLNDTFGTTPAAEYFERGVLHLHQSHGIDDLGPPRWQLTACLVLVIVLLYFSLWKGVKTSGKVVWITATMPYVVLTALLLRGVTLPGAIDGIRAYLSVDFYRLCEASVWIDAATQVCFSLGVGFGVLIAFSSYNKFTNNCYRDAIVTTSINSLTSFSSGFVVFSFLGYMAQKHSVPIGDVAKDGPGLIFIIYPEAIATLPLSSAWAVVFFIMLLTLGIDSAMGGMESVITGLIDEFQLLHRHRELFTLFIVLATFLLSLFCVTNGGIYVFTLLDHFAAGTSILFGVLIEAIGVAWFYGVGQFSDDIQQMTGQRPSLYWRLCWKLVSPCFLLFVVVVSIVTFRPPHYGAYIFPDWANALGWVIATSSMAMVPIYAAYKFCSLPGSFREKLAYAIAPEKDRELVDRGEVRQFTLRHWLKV

Assay [4] concerns the target Sodium-dependent serotonin transporter (Homo sapiens) (UniProt P31645). Briefly: Photo labeling activity at human SERT expressed in HEK293 cells in the presence of (-)cocaine. Format: cell-based. Conditions: tested as the 125I-labelled form. The procedure, abridged: as §1
The target of assay [5] is Sodium-dependent dopamine transporter (Homo sapiens) (UniProt Q01959). The assay can be described thus: Photo labeling activity at human DAT expressed in HEK293 cells. Format: cell-based. Conditions: tested as the 125I-labelled form. In a few lines: (§2)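 HEK 293 cells expressing hDAT or hSERT were photolabeled with [125I] azido ligand (specific activity about 2000 mCi/µmol, radiochemical purity 99%). Cells were solubilized and lysates immunoprecipitated with DAT- or SERT-specific antisera. Read-out was SDS-PAGE and autoradiography, detecting labeled protein bands of 80 or 66 kDa.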

For assay [6], the target named is Sodium-dependent serotonin transporter (Homo sapiens) (UniProt P31645). The assay can be described thus: Photo labeling activity at human SERT expressed in HEK293 cells. Type of assay: cell-based. Conditions: tested as the 125I-labelled form. The procedure, abridged: as §2
Sodium-dependent serotonin transporter (Homo sapiens), sequence (P31645 whole entry, looked up): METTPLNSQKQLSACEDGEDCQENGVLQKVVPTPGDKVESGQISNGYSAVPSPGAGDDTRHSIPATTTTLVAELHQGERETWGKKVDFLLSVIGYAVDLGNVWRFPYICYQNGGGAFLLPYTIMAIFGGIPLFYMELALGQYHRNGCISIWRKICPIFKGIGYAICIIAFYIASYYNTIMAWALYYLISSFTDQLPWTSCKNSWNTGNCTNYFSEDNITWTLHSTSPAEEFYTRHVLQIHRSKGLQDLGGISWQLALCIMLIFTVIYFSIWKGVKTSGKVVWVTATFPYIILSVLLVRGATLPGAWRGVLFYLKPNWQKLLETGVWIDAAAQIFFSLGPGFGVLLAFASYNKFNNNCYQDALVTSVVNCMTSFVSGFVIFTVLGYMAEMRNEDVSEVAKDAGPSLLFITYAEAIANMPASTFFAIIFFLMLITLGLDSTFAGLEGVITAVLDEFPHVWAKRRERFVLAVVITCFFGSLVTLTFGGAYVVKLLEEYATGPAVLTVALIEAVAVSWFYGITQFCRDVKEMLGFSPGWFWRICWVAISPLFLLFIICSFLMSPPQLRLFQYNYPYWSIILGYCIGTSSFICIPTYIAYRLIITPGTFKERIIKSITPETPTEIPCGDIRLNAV

The source made the active and inactive calls. The rule behind the calls is not given here.

Sodium-dependent serotonin transporter, sequence (P31652 whole entry): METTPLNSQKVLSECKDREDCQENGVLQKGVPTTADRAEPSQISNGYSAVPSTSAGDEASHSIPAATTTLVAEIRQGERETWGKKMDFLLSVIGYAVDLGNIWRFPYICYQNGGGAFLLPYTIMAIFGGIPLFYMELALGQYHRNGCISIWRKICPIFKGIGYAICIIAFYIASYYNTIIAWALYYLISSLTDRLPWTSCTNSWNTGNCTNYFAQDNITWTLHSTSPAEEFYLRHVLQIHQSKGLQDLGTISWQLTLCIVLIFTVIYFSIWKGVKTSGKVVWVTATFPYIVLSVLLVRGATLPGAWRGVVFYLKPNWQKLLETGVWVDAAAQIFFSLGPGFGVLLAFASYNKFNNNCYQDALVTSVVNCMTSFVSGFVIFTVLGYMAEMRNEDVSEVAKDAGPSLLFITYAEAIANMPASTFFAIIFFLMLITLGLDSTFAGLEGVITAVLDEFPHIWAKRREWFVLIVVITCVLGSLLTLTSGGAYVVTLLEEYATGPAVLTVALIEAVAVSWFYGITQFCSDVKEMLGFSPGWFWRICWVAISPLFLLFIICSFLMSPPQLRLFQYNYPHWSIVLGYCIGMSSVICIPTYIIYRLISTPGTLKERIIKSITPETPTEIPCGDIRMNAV

A word on the Ki: it is the equilibrium dissociation constant of an inhibitor or competing ligand from its target. Read a low Ki as a stronger hold on the target. With `COC(=O)[C@@H]1C2CCC(C[C@@H]1c1ccc(-c3ccc(N)cc3)cc1)N2C` (some centres undefined), the Ki in assay [1] came out at 1070 nM; in assay [2] it was 12.9 nM.

`COC(=O)[C@@H]1C2CCC(C[C@@H]1c1ccc(-c3ccc(N=[N+]=[N-])c(I)c3)cc1)N2C` (some centres undefined): the result in assay [3] and in assay [4] was inactive. Besides, the Ki is 109 nM in assay [1] and 15.1 nM in assay [2]. Moreover, the outcome in assay [5] and in assay [6] was Active.

As for `COC(=O)[C@@H]1C2CCC(C[C@@H]1c1ccc(-c3ccc(N)c(I)c3)cc1)N2C` (some centres undefined), the Ki in assay [1] is 8.82 nM; in assay [2] it was 134 nM.

Consider `COC(=O)[C@@H]1C2CCC(C[C@@H]1c1ccc(Br)cc1)N2C` (some centres undefined), for which the Ki in assay [1] came out at 4.1 nM; in assay [2] it was 0.42 nM.

Turning to `COC(=O)[C@@H]1C2CCC(C[C@@H]1c1ccc(-c3ccc([N+](=O)[O-])cc3)cc1)N2C` (some centres undefined), the Ki in assay [1] amounted to 51 nM; in assay [2], 5.03 nM.

(Values after ChEMBL document CHEMBL1137312, “Design and synthesis of a novel photoaffinity ligand for the dopamine and serotonin transporters based on 2beta-carbomethoxy-3beta-biphenyltropane” (J Med Chem, 2006).)
